Measured values of several laboratories.
Protocols differ between the studies behind these lines.
Read-out: cell growth or viability

Cc1c(C(=O)O)ccc2c3n(nc12)[C@@H]1[C@H](C3)N(CC2CC2)[C@@]2(C(=O)Nc3cc(Cl)ccc32)[C@H]1c1cccc(Cl)c1F — GI50 (Rh18; resazurin): 0.005 µM
CO[C@]12C[C@@H](COC(=O)c3cncc(Br)c3)CN(C)[C@@H]1Cc1cn(C)c3cccc2c13 — IC50 (C6661; MTT; 48 h): 82.6 µM
Cc1noc2c1-c1ccccc1C(c1ccc(Cl)cc1)=N[C@H]2CC(N)=O — IC50 (KG-1; ATP luminescence; 72 h): 0.52 µM
C=C(F)C(=O)N1CCN(c2nc(OC[C@@H]3CCCN3C)nc3c2CCN(c2cccc4cccc(Cl)c24)C3)C[C@@H]1CC#N — IC50 (NCI-H23; ATP luminescence; 3D culture): 0.0113 µM
C=CC(=O)NC1CCN(c2ncc3ncnc(Nc4ccc(Oc5ccc6c(c5)ncn6C)c(C)c4)c3n2)CC1 — EC50 (SW1573): 0.079 µM
C=CC(=O)c1cccnc1Nc1cccc(C(F)(F)F)c1 — GI50 (NCI-H23; SRB; 48 h): 14.2 µM
COc1cc2nc(N3CCN(C(=O)C4COc5ccccc5O4)CC3)nc(N)c2cc1OC (stereo not drawn) — IC50 (C6661; MTT; 48 h): 54.3 µM
C=CC(=O)N1CCN(c2nc(=O)n(-c3c(C)ccnc3C(C)C)c3nc(-c4c(O)cccc4F)c(F)cc23)[C@@H](C)C1 — IC50 (NCI-H1573; ATP luminescence): > 10 µM
O=C(O)c1ccccc1Nc1cccc(C(F)(F)F)c1 — GI50 (NCI-H23; SRB; 48 h): > 30 µM
